Compound activity from PubChem.
V-ATPase pH: yeast V-ATPase proton transport regulation by pHLuorin; S. cerevisiae, pHLuorin cytosolic pH fluorescence; response, % at 10 µM; actives 0.37% (n = 350,000); in the data active = response mostly above about 7.3%, no sharp cut-off; inactive = mostly below about 5.4%; note: actives read high
HIF activator: HIF pathway transcriptional activation. AID 1910. U2OS HRE-luciferase reporter, luminescence; normalized: DMSO 0%, desferrioxamine 100%. activation, % at 7.5 µM (by protocol). actives 0.32% (n = 300,000);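 active = mean activation of at least 10% of the iron chelator positive control signal, with at least half of replicates also reaching 10%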
T cruzi inh: T. cruzi replication inhibition; inhibition, % (test concentration not listed); T. cruzi beta-gal in NIH3T3, luminescence, 90 h; actives 1.4% (n = 300,000);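 active = mean inhibition across valid replicates above about 55%, limit read from the data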;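 note: signal also drops with host cell toxicity which is not excluded here; 0% = plate median of DMSO wells and 100% = zero luminescence signal; higher percent means less beta-gal luminescence so fewer parasites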
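Assay system: NIH/3T3 host cells with β-galactosidase reporter T. cruzi; input: 5,000 host fibroblasts per well; compound: single 50 nL compound addition per well in DMSO; timing: ≥90 h infection period, 3 h prior cell attachment; measured by: GalScreen β-gal luminescence, detergent lysis, 60 min; evaluation: percent inhibition of parasite-derived β-gal signal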
AI-2 QS modul: modulators of Vibrio harveyi AI-2 quorum sensing system; Vibrio harveyi JMH597 AI-2 luminescence/OD600 ratio, 9 h; hits give low values; strain lacks LuxN and CqsS sensors; 0 = neutral-control median; activity change, % at 7.5 µM; actives 0.4% (n = 300,000); in the data active = activity change below about -75%, passing the limit was not always enough;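 note: luminescence divided by OD600 gain over 9 h not by final OD600 alone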
CR mimetic SO: caloric restriction mimetics inhibiting age-related superoxide in yeast | S. cerevisiae aged cells, superoxide DHE fluorescence; hits give low values | superoxide response (% of plate mean), % at 10 µM | actives 0.18% (n = 330,000) | AID 2690;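 active = superoxide response under a set limit, about three screen SD below normal, cut at about 65% in these data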;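 note: yeast aged for seven days with compound at 30 °C before DHE staining; 100% = average MFI of all compound-treated wells on the plate with controls excluded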
NRP1-CendR mod: modulators of CendR peptide binding to human neuropilin-1 | O14786 | FAM-RPARPAR peptide binding to NRP-1, fluorescence polarization | inhibition, % at 25 µM | actives 0.85% (n = 360,000) | AID 602438;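 active = inhibition or corrected inhibition above about 18%, plus a signal ratio from 0.5 to 1.5, limit read from the data, passing the limit was not always enough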
* = called active by the depositor; i = inactive; ? = inconclusive; nt = not tested or not shown. Most compounds without a hit are left out; they make up all but 3% or so of the library.

SMILES	V-ATPase pH	HIF activator	T cruzi inh	AI-2 QS modul	CR mimetic SO	NRP1-CendR mod
Cc1cc2c(cc1S(=O)(=O)NC1CCCCC1C)OCC(=O)N2 (stereo unspecified)	-1	nt	-9	22	95	40*
COc1ccc(N2CCN(C(=O)c3ccc(Cn4c(=S)[nH]c5ccc(N6CCOCC6)cc5c4=O)cc3)CC2)cc1	3	1	68*	23	83	-3
Cc1ccc(Cl)cc1N1CCN(CC(O)COCc2ccco2)CC1 (stereo unspecified)	-7	194*	23	14	100	-7
CCN(CC)CCNC(=O)CN1C(=O)COc2ccc(S(=O)(=O)N3CCOCC3)cc21	-2	0	2	6	106	6
COc1ccc(C(=O)NCC(C)(C)N2CCOCC2)cc1S(=O)(=O)NCc1ccc(Cl)cc1	21*	nt	nt	nt	nt	5
CCCn1c(C(C)Nc2nc(-c3cc(Cl)c(N)c(Cl)c3)cs2)nc2cc(Cl)c(N3CCCCC3)cc21 (stereo unspecified)	-3	-1	15	25	98	-8
COC(=O)c1cc(S(=O)(=O)N2CCOCC2)c(Cl)cc1N1CCOCC1	3	0	-12	9	98	-10
Cc1c(-c2cccc(NC(=O)c3ccco3)c2)nc2ncccn12	-4	1	65*	27	96	-6
O=C(CC1CC2CCC1C2)OCC(=O)c1c[nH]c2ccccc12 (stereo unspecified)	-3	4	4	-84*	105	-12
CN1CCN(C(c2ccc(C(F)(F)F)cc2)c2cc(Cl)c3cccnc3c2O)CC1 (stereo unspecified)	nt	3	59*	-85*	121	nt
COc1c(O)ccc(/C=C(\C#N)c2nc3ccccc3[nH]2)c1[N+](=O)[O-]	2	1	-14	2	107	-19
Cc1cc(C)n(-c2nnc3n2N=C(c2c[nH]c4ccccc24)CS3)n1	0	2	-1	37	105	23*
CCN(CC)S(=O)(=O)c1ccc(-c2nnc(SCC(=O)N3c4ccccc4CC3C)n2CC)cc1 (stereo unspecified)	1	-1	24	-3	75	26*
OC(CN1CCOCC1)Cn1c2c(c3ccccc31)CCCC2 (stereo unspecified)	2	1	-5	1	112	-7
O=C(COc1ncnc2cc([N+](=O)[O-])ccc12)NCCc1ccc(Cl)cc1	-2	-1	56*	51	99	-8
CCn1cc(/C=N\NC(=O)Cc2ccc([N+](=O)[O-])cc2)c(C)n1	-5	0	-15	16	108	0
Cc1cc(NC(=O)CSc2nc(-c3cccs3)cc(C(F)(F)F)n2)no1	-1	0	-34	11	i	-3
O=C(C[C@@H]1C/C=C\CC[C@H](Cc2ccc(F)cc2)C(=O)OC[C@@H]2CCCN2C1=O)NCCO	2	nt	nt	nt	90	20*
O=C(/C=C/c1ccccc1)NC(NC(=S)Nc1ccc(Cl)cc1Cl)C(Cl)(Cl)Cl (stereo unspecified)	-1	1	78*	15	90	2
COc1cc2c(c(OC)c1OC)C(=O)C(=Cc1ccccc1)O2	-3	nt	nt	nt	nt	26*
Cc1c(C(=O)NCc2ccc3c(c2)OCO3)oc2ccc(S(=O)(=O)N3CCCCCC3)cc12	-1	-1	55*	6	104	4
COc1cc(S(=O)(=O)Nc2cc(C)cc(C)c2)ccc1F	-3	-1	4	14	114	3
Cc1ccc(C(C(=O)NCC2CCCO2)N(Cc2ccccc2)C(=O)c2ccc(-c3ccccc3)[nH]2)o1 (stereo unspecified)	2	0	34	6	100	-11
COc1ccccc1/C=C/C=N/N1CCN(Cc2ccccc2)CC1	-15	0	5	13	130	8
CCOc1ccc(CN2CCCC(CNC(=O)c3ccc(F)cc3)C2)cc1CO (stereo unspecified)	-3	0	62*	0	86	1
SMILES	V-ATPase pH	HIF activator	T cruzi inh	AI-2 QS modul	CR mimetic SO	NRP1-CendR mod
CCN(CC)c1ccc(/C=N/NC(=O)c2ccco2)c(O)c1	6	78*	61*	-27	89	-58
CC1CC(=O)c2c(cc3c(-c4c(O)cc(O)c5c(O)c6c(cc45)OC(C)CC6=O)c(O)cc(O)c3c2O)O1 (stereo unspecified)	-1	0	71*	-82*	76	-7
COc1ccc(C2C(C(=O)c3ccccc3)=C(C)Nc3nc4ccccc4n32)cc1OC (stereo unspecified)	3	0	?	23	101	2
Cc1cccc(C(=O)OCC(=O)NNC(=O)c2cccs2)c1O	2	0	-9	2	96	-5
Oc1cccc2ccc(Nc3ccccn3)nc12	1	-8	62*	-86*	72	-16
O=C(C[C@@H]1C/C=C\CC[C@@H](Cc2ccc(F)cc2)C(=O)OC[C@@H]2CCCN2C1=O)NCCO	-2	nt	nt	nt	106	11
COc1ccc(CNC(=O)COC(=O)/C=C/c2ccco2)cc1	1	0	-14	1	120	-2
CC1CC(C)CN(CC(=O)c2cccs2)C1 (stereo unspecified)	5	0	-9	12	83	11
COc1ccc(NC(=S)NCc2cccnc2)cc1	0	585*	-11	12	103	-10
O=C(N/N=C/c1cc([N+](=O)[O-])ccc1O)c1ccncc1	-1	2	-2	-91*	96	-2
Fc1ccc(-c2cc(C(F)(F)F)nc(NCc3cccs3)n2)cc1	1	nt	-9	7	106	30*
O=C(Nc1ccc2ccccc2c1)c1ccccc1Cl	-1	nt	nt	nt	nt	-6
Cc1ccc(C)c(S(=O)(=O)N2CCN(C(=O)CCc3nc4ccccc4c(=O)[nH]3)CC2)c1	-1	0	12	40	112	-8
COc1cc2c(cc1OC)C(COc1ccc(F)cc1)N(C(C)=O)CC2 (stereo unspecified)	2	-2	0	16	108	-2
Cc1ccc(C(=O)NCC(=O)OCn2nnc3ccccc3c2=O)cc1	-2	nt	nt	nt	101	5
Cc1cccc(NC(=O)c2cc(NC(=O)C3CCCCC3C(=O)O)ccc2Cl)n1 (stereo unspecified)	-3	0	5	33	90	15
O=C1c2cccc3cccc(c23)C(=O)N1CCN1CCN(C(=S)Nc2ccc(F)cc2)CC1	nt	0	5	30	130	nt
C=CCNC(=O)/C(=C/c1cn(-c2ccccc2)nc1-c1cccc([N+](=O)[O-])c1)NC(=O)c1ccccc1	0	230*	17	18	110	8
COC(=O)COc1ccc2cc(-c3ccc(OC)cc3)c(=O)oc2c1	-5	0	-6	9	104	20*
CCN(CC)CCOc1cccc(C(C)C)c1	-5	0	5	21	100	10
CC(C)=C1SC(N2CCN(Cc3ccccc3)CC2)=NC1=O	-2	0	-2	21	105	-2
